# DNA FID counter = displaces DNA intercalator in HCV helicase counter-screen; DNA fluorescent intercalator displacement, fluorescence; 0.17% of 290,000 active; inhibition, % at 7.9 µM; in the data active = inhibition above about 37%;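 note: 0% = vehicle and 100% = reference compound; higher means more ethidium bromide displaced from hairpin DNA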
# HCV core dimer = blocks dimerization of HCV core protein. TR-FRET GST/Flag-core106 dimerization, 1536-well. 0.33% of 300,000 active. AID 1899. inhibition, % at 5 µM;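 active = inhibition above the mean of all tested compounds plus 3 SD, set per screening campaign, cut at about 45% in these data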
#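 Material: Tagged HCV core106 pair (GST and Flag) | Amount: GST-core106 13.5 nM, Flag-core106 17 nM | Medium: KF-containing HEPES buffer, pH 7.45, DTT, CHAPS, BSA | Reagent: Eu donor and XL665 acceptor anti-tag antibodies | Schedule: 4 h at 22.5 °C | Technique: Time-resolved FRET, ex 340 nm, em 617 and 671 nm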
# NS3 helicase inh = HCV NS3 helicase inhibition; NS3 helicase DNA unwinding, Cy5 molecular beacon fluorescence; inhibition, % at 10.9 µM; 0.56% of 290,000 active; AID 1800;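 active = inhibition above the mean of all tested compounds plus 3 SD, set per campaign, cut at about 35% in these data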;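 note: 0% = DMSO wells and 100% = thioflavine S control wells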
#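 Measured by: Cy5 fluorescence, 0 and 60 min reads / Assay system: NS3 helicase fragment of HCV / Control set: low DMSO, high thioflavine S at 110 µM / Times: 1 h reaction at 25 °C, ATP-initiated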
# GPR7 antagonist = human neuropeptides B/W receptor 1 antagonism; inhibition, % at 4.4 µM; GPR7-expressing cells, fluorescence antagonist assay; 1.1% of 290,000 active; P48145; in the data active = inhibition above about 16%, passing the limit was not always enough;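 note: cells stimulated with the agonist NPW; 0% = agonist with vehicle and 100% = vehicle without agonist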
# DAGLB inhibitor = diacylglycerol lipase beta (human) inhibition. 0.059% of 340,000 active. HEK293T DAGLB membrane lysate, EnzChek fluorogenic substrate. AID 504411. inhibition, % at 5.17 µM. Q8NCG7; in the data active = inhibition above about 34%;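 note: 0% = enzyme with vehicle and 100% = wells lacking enzyme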
# GRK2 aptamer HTS = blocks RNA aptamer binding to human GRK2 | P25098 | bead flow cytometry, FAM-aptamer displacement from GRK2 | inhibition of aptamer binding, % at 10 µM | 0.59% of 330,000 active | AID 488847;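 active = inhibition of aptamer binding above 40%, roughly 3 SD of noise, on plates passing a quality check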;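 note: median bead fluorescence of bound FAM aptamer so fluorescent compounds give negative values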
# Target sequence (P25098 whole entry, looked up): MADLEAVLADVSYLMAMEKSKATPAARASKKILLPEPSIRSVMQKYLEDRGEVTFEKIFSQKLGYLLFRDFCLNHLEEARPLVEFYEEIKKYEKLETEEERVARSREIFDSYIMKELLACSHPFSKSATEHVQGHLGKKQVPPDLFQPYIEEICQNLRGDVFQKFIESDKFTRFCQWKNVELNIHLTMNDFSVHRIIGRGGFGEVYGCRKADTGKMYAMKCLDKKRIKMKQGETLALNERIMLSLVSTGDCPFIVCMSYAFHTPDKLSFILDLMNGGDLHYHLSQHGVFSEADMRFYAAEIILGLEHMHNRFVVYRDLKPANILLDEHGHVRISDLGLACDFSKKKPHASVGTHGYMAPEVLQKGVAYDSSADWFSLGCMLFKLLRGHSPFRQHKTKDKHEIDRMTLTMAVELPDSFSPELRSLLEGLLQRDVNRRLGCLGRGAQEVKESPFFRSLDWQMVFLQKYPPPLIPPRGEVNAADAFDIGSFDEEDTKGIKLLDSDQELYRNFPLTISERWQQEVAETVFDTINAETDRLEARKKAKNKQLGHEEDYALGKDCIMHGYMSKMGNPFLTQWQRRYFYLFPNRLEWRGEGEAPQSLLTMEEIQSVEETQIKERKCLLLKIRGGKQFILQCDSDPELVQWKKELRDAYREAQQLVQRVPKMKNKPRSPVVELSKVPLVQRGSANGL
# GRK2 CP1 = confirmation of human GRK2 inhibitors displacing RNA aptamer. shares compounds with GRK2 aptamer HTS. bead-bound GRK2, FAM-aptamer displacement, flow cytometry. aptamer displacement, % at 10 µM. 4% of 2,000 active. AID 504451;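 active = aptamer displacement above 40%, near three times the noise of non-fluorescent compounds, on plates passing quality checks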;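 note: negative values mostly reflect intrinsic compound fluorescence rather than true enhancement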
# Aptamer quench = quenches fluorescent RNA aptamer, GRK2 hit artifact | shares compounds with GRK2 aptamer HTS | Fluorescent RNA aptamer beads, quenching, flow cytometry; hits give high values | fluorescence change (kMESF span), kMESF (concentration not given with the values) | 110 tested, under 10 active;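 active = compounds whose bead fluorescence drops by more than 37 kMESF across the dose range, marking them as dye quenchers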
# FAM quench CP1 = quenches fluorescent RNA aptamer, GRK2 hit artifact; shares compounds with GRK2 aptamer HTS; Carboxyfluorescein RNA aptamer on beads, flow cytometry quenching; hits give low values; fluorescence response (% of DMSO), % at 10 µM; 2,000 tested, under 10 active; AID 504580;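 active = compounds that quench the bead-bound fluorescent RNA probe, cutting fluorescence to under half of the solvent control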;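 note: counterscreen run without GRK2 so only probe quenching by compound is measured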
# GRK2 CP2 = confirmation of human GRK2 inhibitors binding RNA aptamer site. shares compounds with GRK2 aptamer HTS. bead-bound GRK2, FAM-aptamer displacement, flow cytometry. inhibition of aptamer binding, % at 10 µM. 360 tested, under 10 active;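 active = inhibition of aptamer binding above 40%, about triple the noise seen with nonglowing compounds, on plates passing quality control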;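 note: negative values mostly come from compounds that fluoresce themselves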
# FAM quench CP2 = quenches fluorescent RNA aptamer, GRK2 hit artifact | shares compounds with GRK2 aptamer HTS | carboxyfluorescein RNA aptamer beads, flow cytometry quenching; hits give low values | fluorescence response vs DMSO, % at 10 µM | 360 tested, under 10 active;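 active = response vs DMSO under 50%, meaning signal dropped by over half, treated as fluorescence quencher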;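 note: labelled aptamer on streptavidin beads without GRK2 as a quench counter-screen; 100% = bead fluorescence of DMSO wells and lower means quenching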
# Numbers without * were called inactive; · = no result given. Sampled rows, rich in hits. Any-hit rate of the full collection: about 2.2%.
SMILES,DNA FID counter,HCV core dimer,NS3 helicase inh,GPR7 antagonist,DAGLB inhibitor,GRK2 aptamer HTS,GRK2 CP1,FAM quench CP1,others
Cc1ccc(NC(=O)Cc2nnc(SCC(=O)NC3=NCCS3)n2C)cc1,-18.6,-3.2,-6.1,-7.3,0.6,2.0,·,·,
CCN1/C(=C\c2ccc3cc(C)ccc3[n+]2CC)Sc2cc(C)c(C)cc21,-8.6,·,-60.1,9.1,1.3,·,·,·,
COc1ccc(-n2c3nc4ccccc4nc3c3c(=N)oc(C)nc32)cc1,-10.6,1.7,4.9,-12.4,-0.8,86.0*,·,·,GRK2 CP2=-0.9;FAM quench CP2=100.0
CN(N=Cc1ccccc1)C(=S)Nc1ccccc1,·,·,·,·,-1.6,·,·,·,
O=C(CSCC(=O)NC1CC1)Nc1ccccc1,-4.4,7.4,5.9,-8.9,3.3,3.0,·,·,
O=C(c1cc2ccccc2cc1O)N1CCN(c2cccc(Cl)c2)CC1,·,12.7,·,·,1.6,6.0,·,·,
COc1cc(NC(=O)CC(C)S(=O)(=O)c2ccc3c(c2)NC(=O)CO3)cc(OC)c1OC (centres undefined),-19.6,-1.6,-6.0,-1.3,-2.5,0.0,·,·,
CCOCCCNC(=O)c1oc2ccc3c(c2c1C)C(O)CC(C)(C)O3 (centres undefined),-44.3,·,6.6,-11.2,1.0,0.0,·,·,
Cc1ccc2c(c1)c1c(n2CC(O)CN2CCCCCC2)CCCC1 (centres undefined),11.8,-3.6,-91.3,26.7,-1.3,0.0,·,·,
CCn1cc(C(=O)NC(C)C)c(=O)c2cc(F)c(N3CCN(C(=O)c4ccco4)CC3)cc21,-49.8,-10.2,-1.7,-8.4,-0.4,88.0*,-0.6,101.5,
CC(=O)N(c1ccccc1)c1ccc([N+](=O)[O-])cc1[N+](=O)[O-],0.5,13.6,6.0,-0.3,-0.4,1.0,·,·,GRK2 CP2=-17.5;FAM quench CP2=100.0
CC(CNc1ccccc1O)C(=O)O (centres undefined),-6.2,-52.9,14.0,-5.3,1.7,62.0*,·,·,GRK2 CP2=24.6;FAM quench CP2=108.0
C[C@H](CO)N1C[C@H](C)[C@H](CN(C)S(=O)(=O)c2cccs2)Oc2ncc(-c3cc4ccccc4o3)cc2C1=O,·,·,·,·,-2.5,·,·,·,
CCOc1ccccc1C1c2[nH]c3ccccc3c2C[C@H]2C(=O)N(C3CC3)CC(=O)N12 (some centres undefined),-39.9,0.3,-6.4,5.3,0.4,0.0,·,·,
CCN(CC)C(=O)c1oc2ccc(S(=O)(=O)N3CC(C)CC(C)C3)cc2c1C (centres undefined),-46.5,5.1,9.8,3.8,-4.8,0.0,·,·,
CCOc1ccc(CCN2C(=S)N([C@@H](CC(C)C)CN3CCCC3CN3C(=S)NC[C@@H]3CC(C)C)C[C@@H]2Cc2ccccc2)cc1 (some centres undefined),·,·,·,·,-12.0,·,·,·,
Cc1ccc(C)c(S(=O)(=O)N2CCN(C(=O)Cn3c(=O)cnc4ccccc43)CC2)c1,·,-1.8,·,·,-0.9,0.0,·,·,
O=C(CN1C(=O)NC2(CCCC2)C1=O)OCCOc1ccc(Cl)cc1Cl,·,-0.9,·,·,2.0,0.0,·,·,
O=[N+]([O-])c1ccc2c(c1)-c1ccccc1C2O (centres undefined),·,·,·,·,0.3,·,·,·,
COC(=O)c1cccc2c1NC(=O)C2=O,-0.4,-6.8,-6.7,-6.5,0.6,71.0*,1.1,103.3,
CC(C)(CS(=O)(=O)[O-])NC(=O)CC[N+](C)(C)CCO,3.4,-483.9,21.6,13.2,-2.9,99.0*,95.8*,94.4,Aptamer quench=-2.8
O=c1c2c(ncn2C2CCCC2)n(Cc2ccccc2)c(=O)n1CCOc1ccc(Br)cc1,-17.5,0.1,-5.5,-8.5,-4.0,100.0*,·,·,GRK2 CP2=-14.4;FAM quench CP2=107.0
CSCCC(NC(=O)c1ccccc1)C(=O)N/N=C(\C)Cc1ccccc1 (centres undefined),-16.2,·,5.2,3.4,2.7,0.0,·,·,
